In ChEMBL document CHEMBL3734694, “Design, synthesis, and anticancer evaluation of long-chain alkoxylated mono-carbonyl analogues of curcumin” (Eur J Med Chem, 2015):
Converted amounts (≈) assume the structure as drawn. Each block holds one compound with its values, some of them ahead of it. The source made the active and inactive calls. The rule behind the calls is not given here.

Key:
SGC-7901 [1] = experiment: Induction of apoptosis in human SGC7901 cells assessed as increase in cleaved PARP incubated for 24 hrs by immunoblotting; type: functional, cell-based
Summary of the method: (§1)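 SGC7901 cells treated 24 h at 2.5, 5 or 10 μM. Lysed on ice for 30 min; 60 µg protein run on 10% SDS-PAGE and transferred to PVDF. Blocked in 5% milk. Primary antibodies (cleaved PARP, pro-caspase-3, Bcl-2) overnight at 4°C, HRP secondary 1:300 for 1 h at room temperature. ECL detection. Three experiments.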

[2] = Cytotoxicity against human SW620 cells assessed as inhibition of cell proliferation incubated for 72 hrs by MTS assay; type: functional, cell-based; settings: SW-620, 72 h
Summary of the method: (§2)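 Cells in RPMI-1640 with 10% heat-inactivated FBS at 37°C, 5% CO2. Seeded at 4000 cells/well in triplicate and attached overnight. Exposed to various concentrations for 72 h. MTS added for a further 4 h; absorbance at 490 nm. IC50 = concentration for 50% growth inhibition, as mean ± SEM of three independent tests.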

[3] = Solubility of compound in water
[4] = Cytotoxicity against human MGC803 cells assessed as inhibition of cell proliferation at 10 uM incubated for 72 hrs by MTS assay; type: functional; settings: MGC-803, 72 h
Summary of the method: (§3)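 Single-concentration MTS screen at 10 μM. Cells in RPMI-1640 with 10% FBS, seeded at 4000 cells/well in triplicate, attached overnight, then exposed for 72 h at 37°C, 5% CO2. MTS for 4 h; absorbance 490 nm. Reported as % inhibition.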

[5] = Cytotoxicity against human SGC7901 cells assessed as inhibition of cell proliferation at 10 uM incubated for 72 hrs by MTS assay; type: functional; settings: SGC-7901, 72 h; summary of the method: as §3
[6] = Cytotoxicity against human SW620 cells assessed as inhibition of cell proliferation at 10 uM incubated for 72 hrs by MTS assay; type: functional; settings: SW-620, 72 h; summary of the method: as §3
SGC-7901 [7] = experiment: Induction of apoptosis in human SGC7901 cells assessed as necrotic cells and late apoptotic cells incubated for 30 hrs by PI and Annexin V-FITC-based flow cytometric analysis; type: functional, cell-based
Summary of the method: (§4)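 SGC7901 cells grown to 80% confluency in 6-well plates, then treated 30 h with 2.5, 5 or 10 μM. DMSO negative control. Cells washed in ice-cold PBS and stained with FITC-Annexin V and PI in binding buffer. Read by flow cytometry: UR = necrotic/late apoptotic, LR = early apoptotic. Three separate experiments.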

[8] = Cytotoxicity against human GES-1 cells assessed as inhibition of cell proliferation incubated for 72 hrs by MTS assay; type: functional, cell-based; settings: GES1, 72 h; summary of the method: as §2
CT26 [9] = experiment: Cytotoxicity against mouse CT26 cells at 10 uM assessed as inhibition of cell proliferation incubated for 72 hrs by MTS assay; type: functional; settings: CT26, 72 h; summary of the method: as §3
SGC-7901 [10] = experiment: Induction of apoptosis in human SGC7901 cells assessed as decrease in procaspase-3 fragments at 2.5 to 10 uM incubated for 24 hrs by immunoblotting; type: functional, cell-based; summary of the method: as §1
[11] = Cytotoxicity against human MGC803 cells assessed as inhibition of cell proliferation incubated for 72 hrs by MTS assay; type: functional, cell-based; settings: MGC-803, 72 h; summary of the method: as §2
[12] = Cytotoxicity against human SGC7901 cells assessed as inhibition of cell proliferation incubated for 72 hrs by MTS assay; type: functional, cell-based; settings: SGC-7901, 72 h; summary of the method: as §2
CT26 [13] = experiment: Cytotoxicity against mouse CT26 cells assessed as inhibition of cell proliferation incubated for 72 hrs by MTS assay; type: functional, cell-based; settings: CT26, 72 h; summary of the method: as §2
SGC-7901 [14] = experiment: Induction of apoptosis in human SGC7901 at 10 uM incubated for 30 hrs by PI and Annexin V-FITC-based flow cytometric analysis; type: functional; summary of the method: as §4
[15] = Antitumor activity against human SGC7901 cells xenografted in nude mouse at 100 mg/kg, po qd for 23 days; type: functional; settings: SGC-7901, po, 552 h
Summary of the method: (§5)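 SGC7901 xenograft: female nude mice, 8 weeks old, given 10 million cells s.c. At about 40 mm³, randomized to 0.5% CMCNA vehicle or oral daily doses for 23 consecutive days. Calipers every 2 days; volume = π/6 × large diameter × (small diameter)². %ΔT/ΔC determined. Tumours weighed after sacrifice on the final day. Mean ± SEM; Student's t-test.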

SGC-7901 [16] = experiment: Antitumor activity against human SGC7901 cells xenografted in nude mouse assessed as increase in cleaved caspase-3 at 50 and 100 mg/kg, po qd for 23 days by DAB substrate-chromogen staining-based immunohistochemistry; type: functional, organism-based
Summary of the method: (§6)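 Female nude mice, eight weeks old, injected s.c. with 10 million SGC7901 cells. At about 40 mm³, randomized to 0.5% CMCNA vehicle or daily oral dosing for 23 consecutive days. Tumour halves fixed in 4% paraformaldehyde. 5 μm sections, citrate antigen retrieval. Primary antibody overnight at 4°C (anti-Ki67 1:50, cleaved caspase-3 1:100), then HRP secondary 1:100 for 2 h at 37°C. DAB stain, hematoxylin counterstain.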

SGC-7901 [17] = experiment: Antitumor activity against human SGC7901 cells xenografted in po dosed nude mouse assessed as decrease in tumor weight administered as once daily for 23 days; type: functional, organism-based; summary of the method: as §5
Mus musculus [18] = experiment: Toxicity in po dosed nude mouse xenografted with human SGC7901 cells assessed as drug tolerability by measuring clinical parameters at 50 and 100 mg/kg, po qd for 23 days; type: organism-based, SGC-7901; settings: in vivo, 552 h
Summary of the method: (§7)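 Female nude mice (8 weeks) bearing s.c. SGC7901 tumours (10 million cells injected) of about 40 mm³. Given 0.5% CMCNA vehicle or 50 or 100 mg/kg/day orally for 23 consecutive days. Observed daily. Body weights monitored for the duration of the study.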

SGC-7901 [19] = experiment: Induction of apoptosis in human SGC7901 cells assessed as decrease in BCL2 expression at 2.5 to 10 uM incubated for 24 hrs by immunoblotting; type: functional, cell-based; summary of the method: as §1
SGC-7901 [20] = experiment: Antitumor activity against human SGC7901 cells xenografted in nude mouse assessed as decrease cell proliferation at 50 and 100 mg/kg, po qd for 23 days by Ki67 staining-based immunohistochemistry; type: functional, organism-based; summary of the method: as §6
Mus musculus [21] = experiment: Toxicity in po dosed nude mouse xenografted with human SGC7901 cells assessed as loss of body weight at 50 and 100 mg/kg, po qd for 23 days; type: organism-based, SGC-7901; settings: in vivo, 552 h; summary of the method: as §7

solubility [3]: 0.114 mg/mL (≈ 243 µM)
Compound: COc1cc(/C=C/C(=O)/C=C/c2cccc(OC)c2OC)ccc1OCCCN1CCOCC1
Activity (SGC-7901 [1]): inactive
IC50 [2]: 1.02 µM
inhibition at 10 µM [4]: 77.6%
inhibition at 10 µM [5]: 73.7%
inhibition at 10 µM [6]: 82.1%
Activity (SGC-7901 [7]): inactive
IC50 [8]: 2.77 µM
inhibition at 10 µM (CT26 [9]): 88.9%
Activity (SGC-7901 [10]): Active
IC50 [11]: 2.49 µM
IC50 [12]: 1.84 µM
IC50 (CT26 [13]): 2.38 µM

solubility [3]: 0.0212 mg/mL (≈ 48.5 µM)
Compound: COc1ccccc1/C=C/C(=O)/C=C/c1ccc(OCCCN2CCOCC2)c(OC)c1
Activity (SGC-7901 [14]): 50%
inhibition in vivo at 100 mg/kg [15]: 48%
Activity (SGC-7901 [1]): Dose-dependent effect
Activity (SGC-7901 [16]): Active
IC50 [2]: 1.22 µM
inhibition (SGC-7901 [17]): Dose-dependent effect
inhibition at 10 µM [4]: 80.3%
inhibition at 10 µM [5]: 75.3%
inhibition at 10 µM [6]: 105%
Activity (SGC-7901 [7]): Dose-dependent effect
Activity (Mus musculus [18]): Non-toxic
Activity (SGC-7901 [19]): Active
IC50 [8]: 2.62 µM
inhibition at 10 µM (CT26 [9]): 104%
Activity (SGC-7901 [20]): Active
Activity (Mus musculus [21]): Non-toxic
Activity (SGC-7901 [10]): Active
IC50 [11]: 2.18 µM
IC50 [12]: 1.91 µM
IC50 (CT26 [13]): 2.56 µM

solubility [3]: 0.00363 mg/mL (≈ 6.38 µM)
Compound: COc1cc(/C=C2\CC/C(=C\c3ccc(OCCCn4ccnc4)c(OC)c3)C2=O)ccc1OCCCn1ccnc1
IC50 [2]: 0.95 µM
inhibition at 10 µM [4]: 16.3%
inhibition at 10 µM [5]: 76.8%
inhibition at 10 µM [6]: 93.5%
IC50 [8]: 7.09 µM
inhibition at 10 µM (CT26 [9]): 101%
IC50 [11]: 2.46 µM
IC50 [12]: 0.89 µM
IC50 (CT26 [13]): 0.36 µM

Compound: COc1cc(/C=C2\CC/C(=C\c3ccc(OCCCN4CCOCC4)c(OC)c3)C2=O)ccc1OCCCN1CCOCC1
IC50 [2]: 1.49 µM
inhibition at 10 µM [4]: 83.9%
inhibition at 10 µM [5]: 86.1%
inhibition at 10 µM [6]: 86%
IC50 [8]: > 30 µM
inhibition at 10 µM (CT26 [9]): 92.5%
IC50 [11]: 2.28 µM
IC50 [12]: 1 µM
IC50 (CT26 [13]): 0.39 µM

Compound: COc1cc(/C=C2\CCC/C(=C\c3ccc(OCCCN4CCOCC4)c(OC)c3)C2=O)ccc1OCCCBr
IC50 [2]: 5.64 µM
inhibition at 10 µM [4]: 51.2%
inhibition at 10 µM [5]: 61.9%
inhibition at 10 µM [6]: 72.7%
IC50 [8]: 10 µM
inhibition at 10 µM (CT26 [9]): 65.2%
IC50 [11]: 10.2 µM
IC50 [12]: 11 µM
IC50 (CT26 [13]): 10.5 µM

Compound: COc1cc(/C=C2\CCC/C(=C\c3ccc(OCCCn4ccnc4)c(OC)c3)C2=O)ccc1OCCCn1ccnc1
IC50 [2]: 2.79 µM
inhibition at 10 µM [4]: 88.5%
inhibition at 10 µM [5]: 85%
inhibition at 10 µM [6]: 82.4%
IC50 [8]: 2.87 µM
inhibition at 10 µM (CT26 [9]): 90.9%
IC50 [11]: 2.21 µM
IC50 [12]: 3.38 µM
IC50 (CT26 [13]): 3.59 µM

Compound: COc1ccc(/C=C/C(=O)/C=C/c2ccc(OCCCN3CCOCC3)c(OC)c2)cc1OC
IC50 [2]: 2.8 µM
inhibition at 10 µM [4]: 53.8%
inhibition at 10 µM [5]: 66.1%
inhibition at 10 µM [6]: 84.8%
IC50 [8]: 7.81 µM
inhibition at 10 µM (CT26 [9]): 79.7%
IC50 [11]: 7.14 µM
IC50 [12]: 5.99 µM
IC50 (CT26 [13]): 3.13 µM

solubility [3]: 0.00411 mg/mL (≈ 6.82 µM)
Compound: COc1cc(/C=C2\CC/C(=C\c3ccc(OCCCN4CCCCC4)c(OC)c3)C2=O)ccc1OCCCN1CCCCC1
IC50 [2]: 0.39 µM
inhibition at 10 µM [4]: 86.6%
inhibition at 10 µM [5]: 84.2%
inhibition at 10 µM [6]: 83.8%
IC50 [8]: 0.67 µM
inhibition at 10 µM (CT26 [9]): 91.9%
IC50 [11]: 0.68 µM
IC50 [12]: 0.44 µM
IC50 (CT26 [13]): 0.18 µM

solubility [3]: 0.0216 mg/mL (≈ 36.5 µM)
Compound: CCN(CC)CCCOc1ccc(/C=C2\CCC/C(=C\c3ccc(OCCCN(CC)CC)c(OC)c3)C2=O)cc1OC
Activity (SGC-7901 [1]): Dose-dependent effect
IC50 [2]: 0.99 µM
inhibition at 10 µM [4]: 80.4%
inhibition at 10 µM [5]: 78%
inhibition at 10 µM [6]: 82.6%
Activity (SGC-7901 [7]): Dose-dependent effect
Activity (SGC-7901 [19]): Active
IC50 [8]: 3.45 µM
inhibition at 10 µM (CT26 [9]): 91.9%
Activity (SGC-7901 [10]): Active
IC50 [11]: 1.72 µM
IC50 [12]: 1.7 µM
IC50 (CT26 [13]): 2.06 µM

Compound: COc1ccccc1/C=C/C(=O)/C=C/c1ccc(OCCCBr)c(OC)c1
IC50 [2]: 3.53 µM
inhibition at 10 µM [4]: 80.1%
inhibition at 10 µM [5]: 74.8%
inhibition at 10 µM [6]: 81.5%
IC50 [8]: 4.11 µM
inhibition at 10 µM (CT26 [9]): 77.2%
IC50 [11]: 6.69 µM
IC50 [12]: 2.84 µM
IC50 (CT26 [13]): 6.39 µM
